Data from ChEMBL document CHEMBL1149845, “Synthesis, cytotoxic activities and structure-activity relationships of topoisomerase I inhibitors: indolizinoquinoline-5,12-dione derivatives” (Bioorg Med Chem, 2008).

Key:
[1] = Cytotoxicity against human GLC82 cells after 2 days by MTT assay; format: functional, cell-based; conditions: GLC82, 48 h
Outline: (§1)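 Cells grown in RPMI-1640 with 10% FBS, penicillin 100 U/mL and streptomycin 100 µg/mL at 37 °C, 5% CO2, passage 3–6. Exponential-phase cells seeded at 5 × 10⁴–1 × 10⁵ cells/ml, grown overnight, then exposed for 2 days to compounds predissolved in DMSO at selected concentrations. Viability read by MTT.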

HL-60 = assay: Cytotoxicity against human HL60 cells after 2 days by MTT assay; format: functional, cell-based; conditions: HL-60, 48 h; outline: as §1
MCF7 = assay: Cytotoxicity against human MCF7 cells after 2 days by MTT assay; format: functional, cell-based; conditions: MCF7, 48 h; outline: as §1
NCI-H460 = assay: Cytotoxicity against human NCI-H460 cells after 2 days by MTT assay; format: functional, cell-based; conditions: NCI-H460, 48 h; outline: as §1
Bos taurus [2] = species: Bos taurus; assay: Inhibition of calf thymus topoisomerase 1-mediated supercoiled plasmid DNA relaxation at 125 uM
Bos taurus [3] = species: Bos taurus; assay: Inhibition of calf thymus topoisomerase 1-mediated supercoiled plasmid DNA relaxation at 0.2 uM
Outline: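 Calf thymus TOP1 relaxation of 0.5 µg pBR322 in 20 µL buffer (20 mM Tris pH 7.5, 0.1 mM EDTA, 10 mM MgCl2, 50 µg/mL acetylated BSA, 100 mM KCl), compound from DMSO. Started by adding DNA, 30 min at 37 °C, stopped with loading buffer. 1% agarose gel in Tris-borate/EDTA at 5 V/cm, ethidium bromide stain. Supercoiled DNA quantified densitometrically.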

| SMILES | IC50 [1] | IC50 (HL-60) | IC50 (MCF7) | IC50 (NCI-H460) | inhibition (Bos taurus [2]) | inhibition (Bos taurus [3]) |
| --- | --- | --- | --- | --- | --- | --- |
| CCOC(=O)c1c2c(n3cccc(C)c13)C(=O)c1ncccc1C2=O | 1.83 µM | 0.22 µM | 14.5 µM |  |  |  |
| CC(=O)c1c2c(n3ccccc13)C(=O)c1cccnc1C2=O | 1.9 µM | 14.7 µM | 12.7 µM | 1400 nM |  |  |
| CCOC(=O)c1c2c(n3ccccc13)C(=O)c1cccnc1C2=O | 2.4 µM | 14.5 µM | 6.38 µM | 1900 nM |  |  |
| CC(=O)c1c2c(n3cccc(O)c13)C(=O)c1ncccc1C2=O | 19.5 µM | > 25 µM | 17.6 µM | 24800 nM |  |  |
| CCOC(=O)c1c2c(n3cccc(Br)c13)C(=O)c1ncccc1C2=O | < 0.25 µM | 9.32 µM | 10.3 µM | 2000 nM |  |  |
| CCOC(=O)c1c2c(n3ccccc13)C(=O)c1ccccc1C2=O | > 25 µM | > 25 µM | > 25 µM |  |  |  |
| CC(=O)c1c2c(n3cccc(Br)c13)C(=O)c1ncccc1C2=O | 2.01 µM | 0.21 µM | 11.7 µM | 2150 nM |  |  |
| CC(=O)c1c2c(n3cccc(N)c13)C(=O)c1cccnc1C2=O | 10.3 µM | 15.8 µM | > 25 µM | 10300 nM |  |  |
| CC(=O)c1c2c(n3cccc(Cl)c13)C(=O)c1ncccc1C2=O | 6.85 µM | 0.19 µM | 7.83 µM | 230 nM |  |  |
| Cc1c2c(n3ccccc13)C(=O)c1ncccc1C2=O | 14.2 µM | 12.5 µM | > 25 µM | 12200 nM |  |  |
| CC(=O)c1c2c(n3cccc(Br)c13)C(=O)c1cccnc1C2=O | 4.68 µM | 1.56 µM | 12.4 µM | 200 nM |  |  |
| CC[C@@]1(O)C(=O)OCc2c1cc1n(c2=O)Cc2cc3ccccc3nc2-1 |  |  |  |  | 81.3% |  |
| CC(=O)c1c2c(n3ccccc13)C(=O)c1ncccc1C2=O | < 0.25 µM | 0.86 µM | 7.92 µM | < 250 nM |  |  |
| O=C1c2cc3ccccn3c2C(=O)c2cccnc21 | 16.7 µM | 14.7 µM | 20.2 µM | 12300 nM |  |  |
| CCOC(=O)c1c2c(n3cccc(O)c13)C(=O)c1ncccc1C2=O | 7.2 µM | > 25 µM | > 25 µM | > 25000 nM |  |  |
| CC(=O)c1c2c(n3cccc(F)c13)C(=O)c1cccnc1C2=O | 12.7 µM | 1.39 µM | 9.28 µM | 6750 nM |  |  |

| SMILES | IC50 [1] | IC50 (HL-60) | IC50 (MCF7) | IC50 (NCI-H460) | inhibition (Bos taurus [2]) | inhibition (Bos taurus [3]) |
| --- | --- | --- | --- | --- | --- | --- |
| CCOC(=O)c1c2c(n3cccc(Cl)c13)C(=O)c1ncccc1C2=O | < 0.25 µM | 6.52 µM | 7.37 µM | 2100 nM | 100% | 5.8% |
| CCOC(=O)c1c2c(n3cccc(Br)c13)C(=O)c1cccnc1C2=O | 1.1 µM | 11.5 µM | 20.8 µM | 2400 nM |  |  |
| CCOC(=O)c1c2c(n3cccc(F)c13)C(=O)c1ncccc1C2=O | < 0.25 µM | 1.37 µM | 7.01 µM | < 250 nM |  |  |
| CCOC(=O)c1c2c(n3cccc(O)c13)C(=O)c1cccnc1C2=O | 23.8 µM | > 25 µM | > 25 µM | 23300 nM |  |  |
| CCOC(=O)c1c2c(n3ccccc13)C(=O)c1ncccc1C2=O | < 0.25 µM | 0.88 µM | 0.96 µM | < 250 nM |  |  |
| O=C1c2cccnc2C(=O)c2c1cc1ccccn21 | 11.5 µM | 17 µM | > 25 µM | 15600 nM |  |  |
| CC(=O)c1c2c(n3cccc(N)c13)C(=O)c1ncccc1C2=O | 12.2 µM | 22.3 µM | > 25 µM | > 25000 nM |  |  |
| CC(=O)c1c2c(n3cccc(Cl)c13)C(=O)c1cccnc1C2=O | 16.1 µM | 2.2 µM | 16.1 µM | 1500 nM |  |  |
| CC(=O)c1c2c(n3cccc(F)c13)C(=O)c1ncccc1C2=O | 5.26 µM | 0.17 µM | 2.31 µM | < 250 nM |  |  |
| CC(=O)c1c2c(n3cccc(O)c13)C(=O)c1cccnc1C2=O | 16.3 µM | > 25 µM |  | > 25000 nM |  |  |
| CCOC(=O)c1c2c(n3cccc(N)c13)C(=O)c1cccnc1C2=O | 23.5 µM | > 25 µM | > 25 µM | 19000 nM |  |  |
| CCOC(=O)c1c2c(n3cccc(F)c13)C(=O)c1cccnc1C2=O | 1.7 µM | 5.51 µM | 6.2 µM | 1200 nM |  |  |
| CCOC(=O)c1c2c(n3cccc(N)c13)C(=O)c1ncccc1C2=O | 23.4 µM | 16.4 µM | 20.9 µM | 17600 nM |  |  |
| Cc1c2c(n3ccccc13)C(=O)c1cccnc1C2=O | 21.5 µM | > 25 µM | > 25 µM | > 25000 nM |  |  |
| CCOC(=O)c1c2c(n3cccc(Cl)c13)C(=O)c1cccnc1C2=O | 9.73 µM | 15.4 µM | 19.9 µM | 2200 nM |  |  |
| CCOC(=O)c1c2c(n3cccc(C)c13)C(=O)c1cccnc1C2=O | 9.27 µM | 11.7 µM | > 25 µM |  |  |  |
